“Also recorded” adds a separate entry of the source.
Key:
[1] = tested on: CRL-2365 (brain glioblastoma); assay: MTT assay CRL-2365; format: cell-based; conditions: Homo sapiens, read-out: IC50 MTT assay CRL-2365
In short: (§1)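 Standard MTT growth-inhibition assay with DMSO as vehicle. CRL-2365 and CRL-2366 were kept in DMEM; MCF-7, A549 and mouse 3LL in RPMI-1640. Both media carried 10% fetal bovine serum, penicillin G (100 U/mL) and streptomycin (100 μg/mL). MCF-10A breast cells were grown in Mammary Epithelial Growth Medium.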

[2] = tested on: CRL-2366 (DNA repair deficient brain glioblastoma); assay: MTT assay CRL-2366; format: cell-based; conditions: Homo sapiens, read-out: IC50 MTT assay CRL-2366
In short: as §1

[3] = tested on: cultured human and mouse cell lines; assay: MTT assay, all tested cell lines; format: cell-based
In short: as §1

[4] = biological target: NADH-ubiquinone oxidoreductase (mitochondrial complex I) (Bos taurus, UniProt P03887+P17694+P42026); assay: NADH-ubiquinone; format: biochemical, bovine; conditions: compared with 12
NADH-ubiquinone oxidoreductase (mitochondrial complex I), sequence (P03887 whole entry): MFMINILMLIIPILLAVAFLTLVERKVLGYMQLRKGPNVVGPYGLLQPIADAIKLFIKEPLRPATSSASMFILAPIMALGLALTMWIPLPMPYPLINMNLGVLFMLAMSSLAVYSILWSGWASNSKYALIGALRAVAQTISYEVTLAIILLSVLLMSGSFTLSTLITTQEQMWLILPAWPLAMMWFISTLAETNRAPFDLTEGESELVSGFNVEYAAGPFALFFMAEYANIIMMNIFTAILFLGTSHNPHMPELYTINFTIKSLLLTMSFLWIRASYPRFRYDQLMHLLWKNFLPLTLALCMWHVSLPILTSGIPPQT
NADH-ubiquinone oxidoreductase (mitochondrial complex I), sequence (P42026 38-216): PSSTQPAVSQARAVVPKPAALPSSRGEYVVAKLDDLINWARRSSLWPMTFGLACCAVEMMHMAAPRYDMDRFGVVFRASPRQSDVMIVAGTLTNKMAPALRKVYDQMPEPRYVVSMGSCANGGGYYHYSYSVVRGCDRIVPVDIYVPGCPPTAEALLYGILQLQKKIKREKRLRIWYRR
NADH-ubiquinone oxidoreductase (mitochondrial complex I), sequence (P17694 34-463): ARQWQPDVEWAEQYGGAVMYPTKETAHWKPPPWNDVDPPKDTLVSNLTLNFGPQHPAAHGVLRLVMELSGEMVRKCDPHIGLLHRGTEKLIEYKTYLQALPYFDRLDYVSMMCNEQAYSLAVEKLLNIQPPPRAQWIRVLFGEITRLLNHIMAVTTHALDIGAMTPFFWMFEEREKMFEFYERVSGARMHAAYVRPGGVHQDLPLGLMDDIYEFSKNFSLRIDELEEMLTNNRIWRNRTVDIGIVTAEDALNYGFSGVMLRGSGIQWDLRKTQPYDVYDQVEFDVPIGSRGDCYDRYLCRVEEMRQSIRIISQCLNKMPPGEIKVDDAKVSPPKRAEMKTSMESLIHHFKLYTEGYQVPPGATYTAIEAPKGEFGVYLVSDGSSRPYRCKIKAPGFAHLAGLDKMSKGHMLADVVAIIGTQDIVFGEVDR

[5] = Stability of purified compound; format: physicochemical
[6] = tested on: MCF-7 human breast carcinoma cells; assay: Lactate assay; format: cell-based; conditions: MCF-7 cells, 3 h, varying concentrations
In short: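 MCF-7 cells seeded at 2 × 10^5 per well and grown 24 h (about 50% confluence). Wells rinsed with pre-warmed Krebs-Ringer buffer, then exposed for 3 h to test compound in buffer against buffer-only controls. Supernatant lactate measured as absorbance change at 363 nm and converted using extinction coefficient 9.1 mM−1 cm−1. Three determinations per point; experiments repeated at least three times.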

NADH fumarate reductase = conditions: cited from earlier work
[7] = biological target: NADH oxidase (complexes I, III and IV) (Bos taurus, UniProt P03887+P17694+P42026); assay: NADH oxidase activity in bovine heart submitochondrial particles; format: biochemical; conditions: bovine heart SMP
NADH oxidase (complexes I, III and IV), sequence (P03887 whole entry): as the sequence (P03887 whole entry) above
NADH oxidase (complexes I, III and IV), sequence (P42026 38-216): as the sequence (P42026 38-216) above
NADH oxidase (complexes I, III and IV), sequence (P17694 34-463): as the sequence (P17694 34-463) above

Compound	IC50 [1] [µM]	IC50 [2] [µM]	Stimulation of lactate production (in words) [6]	further results
CCCCCCCCC(C)(O)CCc1oc(=O)c(C)c(O)c1C (racemic) [Compound 12, (rac)-6-[3-Hydroxy-3-methylundecyl]-3,5-dimethyl-4-hydroxypyran-2-one]	> 31	> 31		
CCCCCCCCC(C)(O)CCc1oc(C)c(C)c(=O)c1C (racemic) [Compound 18, (rac)-2-[3-Hydroxy-3-methylundecyl]-3,5,6-trimethyl-4H-pyran-4-one]				Cytotoxicity (in words) [3]: no cytotoxicity
CCCCCCCCC(C)(O)CCc1[nH]c(=O)c(C)c(O)c1C (racemic) [Compound 21, (rac)-6-[3-Hydroxy-3-methylundecyl]-3,5-dimethyl-4-hydroxypyridin-2-one]				Potency relative to 12 as inhibitor of NADH-ubiquinone oxidoreductase [4]: more than 10 fold; Stability after purification by preparative thin layer chromatography [5]: rather unstable
CCCCCCCCCC(O)Cc1oc(OC)c(C)c(=O)c1C (stereo not shown) [Compound 1, 2-(2-Hydroxyundecyl)-6-methoxy-3,5-dimethyl-4H-pyran-4-one]			strongly stimulated	Inhibitory activity toward NADH fumarate reductase (in words) (NADH fumarate reductase): strong inhibitory activity
CCCCCCCC[C@@](C)(O)CCc1oc(=O)c(C)c(O)c1C [Compound 13, (R)-6-[3-Hydroxy-3-methylundecyl]-3,5-dimethyl-4-hydroxypyran-2-one]	> 31	> 31		
CCCCCCCC[C@](C)(O)CCc1oc(=O)c(C)c(O)c1C [Compound 14, (S)-6-[3-Hydroxy-3-methylundecyl]-3,5-dimethyl-4-hydroxypyran-2-one]	> 31	> 31	weakly stimulated	
CCCCCCCC[C@](C)(O)CCc1oc(OC)c(C)c(=O)c1C [Compound 17, (S)-2-[3-Hydroxy-3-methylundecyl]-6-methoxy-3,5-dimethyl-4H-pyran-4-one]			strongly stimulated	
CCCCC(O)Cc1oc(OC)c(C)c(=O)c1C (stereo not shown) [Compound 22, 2-(2-Hydroxyhexyl)-6-methoxy-3,5-dimethyl-4H-pyran-4-one]			weakly stimulated	Inhibition of mitochondrial respiratory chain function (in words) [7]: did not inhibit; also recorded: no inhibitory activity
COc1oc(CC(O)CCCCCOc2ccc(-c3ccccc3)cc2)c(C)c(=O)c1C (stereo not shown) [Compound 30, 2-[2-Hydroxy-7-(4-phenyl)phenoxyheptyl]-6-methoxy-3,5-dimethyl-4H-pyran-4-one]			strongly stimulated	

From article PMC6426446 (Bioorganic & medicinal chemistry, 2010)
